Test results from publication PMC11865470 (Communications Biology, 2025).

What was measured:
Assay in all cases: whole-cell patch-clamp, off-target channel, 10 μM compound
Format in all cases: cell-based
NaV1.4 = NaV1.4 (Homo sapiens, UniProt P35499); conditions: for sensitivity of channel to compound: vs 0.1% DMSO
In short: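 NaV channels, transiently transfected HEK293T cells, whole-cell, 16–24 h after seeding. Pipette (mM): 140 CsF, 1 EGTA, 10 NaCl, 10 HEPES, pH 7.4. Bath (mM): 140 NaCl, 5 KCl, 2 CaCl2, 1 MgCl2, 10 glucose, 10 HEPES, pH 7.4. Bath with 0.1% DMSO applied before 10 μM test compound. Inhibition ratios compared by unpaired t-test, n = 5.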

KV3.1 = molecular target: T1, KV3.1 (Mus musculus, UniProt P15388); conditions: for sensitivity of channel to compound: vs 0.1% DMSO
T1 sequence (P15388 1-585 isoform P15388-3): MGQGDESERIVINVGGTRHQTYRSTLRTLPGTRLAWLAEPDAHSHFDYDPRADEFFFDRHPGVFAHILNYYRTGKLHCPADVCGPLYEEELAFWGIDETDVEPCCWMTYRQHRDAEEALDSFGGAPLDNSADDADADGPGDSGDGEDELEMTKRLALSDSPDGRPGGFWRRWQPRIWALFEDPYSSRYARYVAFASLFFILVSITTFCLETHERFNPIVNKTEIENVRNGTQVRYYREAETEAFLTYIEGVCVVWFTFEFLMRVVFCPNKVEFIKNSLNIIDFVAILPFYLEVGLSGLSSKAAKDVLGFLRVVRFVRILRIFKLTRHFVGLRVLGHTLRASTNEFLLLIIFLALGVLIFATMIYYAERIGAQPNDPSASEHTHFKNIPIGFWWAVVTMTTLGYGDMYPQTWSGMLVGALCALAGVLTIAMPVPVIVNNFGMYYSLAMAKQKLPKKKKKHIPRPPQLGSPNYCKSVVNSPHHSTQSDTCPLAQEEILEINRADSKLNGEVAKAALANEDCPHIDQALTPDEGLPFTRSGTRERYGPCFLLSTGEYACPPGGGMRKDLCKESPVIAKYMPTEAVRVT
In short: (§1)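 KV channels in transiently transfected HEK293T cells, whole-cell. Pipette (mM): 140 KCl, 2.5 MgCl2, 11 EGTA, 10 HEPES, pH 7.4. Bath (mM): 145 NaCl, 2.8 KCl, 2 CaCl2, 1 MgCl2, 10 glucose, 10 HEPES, pH 7.4. 0.1% DMSO bath applied, then 10 μM test compound. DMSO vs compound inhibition ratio compared by unpaired t-test, n = 5.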

KV3.3 = molecular target: T2, KV3.3 (Mus musculus, UniProt Q63959); conditions: vs 0.1% DMSO
T2 sequence (Q63959 1-769): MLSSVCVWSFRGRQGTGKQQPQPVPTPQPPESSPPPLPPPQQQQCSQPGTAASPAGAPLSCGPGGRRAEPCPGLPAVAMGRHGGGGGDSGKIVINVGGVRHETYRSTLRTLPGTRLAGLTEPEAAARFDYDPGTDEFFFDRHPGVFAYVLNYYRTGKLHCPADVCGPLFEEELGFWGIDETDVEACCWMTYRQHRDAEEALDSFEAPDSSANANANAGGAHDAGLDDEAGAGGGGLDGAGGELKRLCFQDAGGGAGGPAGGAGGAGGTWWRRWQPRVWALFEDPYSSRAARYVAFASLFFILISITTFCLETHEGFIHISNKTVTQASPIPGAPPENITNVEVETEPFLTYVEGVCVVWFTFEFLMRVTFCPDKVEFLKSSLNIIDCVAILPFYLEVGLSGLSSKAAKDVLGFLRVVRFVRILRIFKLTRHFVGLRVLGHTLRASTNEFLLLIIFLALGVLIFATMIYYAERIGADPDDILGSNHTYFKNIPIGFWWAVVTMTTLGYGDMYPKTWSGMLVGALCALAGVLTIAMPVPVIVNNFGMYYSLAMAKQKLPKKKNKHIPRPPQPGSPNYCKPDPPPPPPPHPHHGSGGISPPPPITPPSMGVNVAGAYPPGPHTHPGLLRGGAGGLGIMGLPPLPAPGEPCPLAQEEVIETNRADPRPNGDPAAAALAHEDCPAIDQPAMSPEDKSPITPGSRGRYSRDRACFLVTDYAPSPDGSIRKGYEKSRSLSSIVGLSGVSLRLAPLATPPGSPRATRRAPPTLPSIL
In short: as §1

CaV2.2 = CaV2.2 (Rattus norvegicus, UniProt Q02294); conditions: for sensitivity of channel to compound: vs 0.1% DMSO
Sequence of CaV2.2 (Q02294 whole entry): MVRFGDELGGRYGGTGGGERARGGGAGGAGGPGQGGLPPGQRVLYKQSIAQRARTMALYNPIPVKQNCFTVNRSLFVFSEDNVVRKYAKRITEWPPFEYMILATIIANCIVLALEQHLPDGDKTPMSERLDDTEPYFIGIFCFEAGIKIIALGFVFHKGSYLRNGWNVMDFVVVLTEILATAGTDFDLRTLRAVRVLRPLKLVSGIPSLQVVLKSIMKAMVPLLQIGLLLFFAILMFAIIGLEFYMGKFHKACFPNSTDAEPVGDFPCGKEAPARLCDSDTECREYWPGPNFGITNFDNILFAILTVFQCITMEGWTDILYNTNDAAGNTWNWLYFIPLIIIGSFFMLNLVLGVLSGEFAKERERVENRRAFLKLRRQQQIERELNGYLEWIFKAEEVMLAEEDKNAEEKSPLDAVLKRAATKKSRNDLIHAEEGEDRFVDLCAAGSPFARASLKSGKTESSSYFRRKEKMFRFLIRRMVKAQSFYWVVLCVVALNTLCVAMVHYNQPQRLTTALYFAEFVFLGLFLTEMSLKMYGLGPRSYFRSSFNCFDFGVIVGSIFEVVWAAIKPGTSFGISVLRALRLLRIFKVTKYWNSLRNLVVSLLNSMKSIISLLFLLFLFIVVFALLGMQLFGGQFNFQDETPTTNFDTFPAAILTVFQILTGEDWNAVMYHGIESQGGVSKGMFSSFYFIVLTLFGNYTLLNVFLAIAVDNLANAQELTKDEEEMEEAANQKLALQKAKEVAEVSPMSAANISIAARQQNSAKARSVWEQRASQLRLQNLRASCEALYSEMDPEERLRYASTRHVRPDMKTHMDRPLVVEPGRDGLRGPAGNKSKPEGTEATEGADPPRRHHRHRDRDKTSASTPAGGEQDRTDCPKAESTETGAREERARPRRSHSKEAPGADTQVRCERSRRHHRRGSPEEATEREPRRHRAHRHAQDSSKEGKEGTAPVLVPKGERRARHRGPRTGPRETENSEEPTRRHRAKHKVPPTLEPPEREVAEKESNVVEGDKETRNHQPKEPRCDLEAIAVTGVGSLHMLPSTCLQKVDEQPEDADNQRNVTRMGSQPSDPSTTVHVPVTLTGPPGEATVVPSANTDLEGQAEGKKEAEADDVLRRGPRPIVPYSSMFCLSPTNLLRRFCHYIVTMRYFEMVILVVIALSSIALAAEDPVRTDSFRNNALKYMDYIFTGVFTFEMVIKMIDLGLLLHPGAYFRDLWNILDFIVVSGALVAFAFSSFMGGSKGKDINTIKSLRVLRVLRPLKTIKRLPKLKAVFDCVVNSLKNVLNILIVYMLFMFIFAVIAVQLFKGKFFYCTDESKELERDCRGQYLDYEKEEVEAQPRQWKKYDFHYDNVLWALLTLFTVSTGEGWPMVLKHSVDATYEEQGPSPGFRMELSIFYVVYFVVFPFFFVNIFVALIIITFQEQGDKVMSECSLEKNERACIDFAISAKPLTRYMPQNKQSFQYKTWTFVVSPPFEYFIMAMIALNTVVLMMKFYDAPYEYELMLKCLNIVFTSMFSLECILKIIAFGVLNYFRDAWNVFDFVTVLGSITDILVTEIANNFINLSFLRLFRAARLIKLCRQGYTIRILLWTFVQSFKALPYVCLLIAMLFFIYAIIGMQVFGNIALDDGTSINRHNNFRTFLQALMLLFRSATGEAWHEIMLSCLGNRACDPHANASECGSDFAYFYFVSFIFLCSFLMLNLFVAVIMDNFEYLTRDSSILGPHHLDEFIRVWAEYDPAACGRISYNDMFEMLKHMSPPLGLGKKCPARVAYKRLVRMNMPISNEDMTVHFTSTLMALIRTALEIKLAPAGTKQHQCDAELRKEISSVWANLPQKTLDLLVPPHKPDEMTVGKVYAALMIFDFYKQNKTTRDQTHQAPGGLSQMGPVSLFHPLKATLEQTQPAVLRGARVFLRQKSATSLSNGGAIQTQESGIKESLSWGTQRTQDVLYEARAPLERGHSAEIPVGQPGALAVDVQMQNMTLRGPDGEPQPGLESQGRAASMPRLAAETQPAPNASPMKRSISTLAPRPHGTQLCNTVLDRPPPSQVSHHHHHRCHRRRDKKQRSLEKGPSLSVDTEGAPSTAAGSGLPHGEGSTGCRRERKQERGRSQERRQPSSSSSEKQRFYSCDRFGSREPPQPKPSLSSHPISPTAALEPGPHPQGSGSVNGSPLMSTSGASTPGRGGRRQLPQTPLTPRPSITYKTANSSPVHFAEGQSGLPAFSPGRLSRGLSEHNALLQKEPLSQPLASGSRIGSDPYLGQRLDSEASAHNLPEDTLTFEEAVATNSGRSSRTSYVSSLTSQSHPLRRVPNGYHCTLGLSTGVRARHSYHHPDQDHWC
In short: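 CaV channels in transfected HEK293T cells, whole-cell. Pipette (mM): 120 CsMeSO3, 2 Mg-ATP, 11 EGTA, 10 HEPES, pH 7.4. Bath (mM): 138 NaCl, 5.6 KCl, 2.6 CaCl2, 20 TEA-Cl, 5 glucose, 5 HEPES, pH 7.4. 0.1% DMSO bath applied before 10 μM test compound. Inhibition ratios compared by unpaired t-test, n = 5.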

ASIC3 = molecular target: T3, ASIC3 (Rattus norvegicus, UniProt O35240); conditions: vs 0.1% DMSO
T3 sequence (O35240 1-533): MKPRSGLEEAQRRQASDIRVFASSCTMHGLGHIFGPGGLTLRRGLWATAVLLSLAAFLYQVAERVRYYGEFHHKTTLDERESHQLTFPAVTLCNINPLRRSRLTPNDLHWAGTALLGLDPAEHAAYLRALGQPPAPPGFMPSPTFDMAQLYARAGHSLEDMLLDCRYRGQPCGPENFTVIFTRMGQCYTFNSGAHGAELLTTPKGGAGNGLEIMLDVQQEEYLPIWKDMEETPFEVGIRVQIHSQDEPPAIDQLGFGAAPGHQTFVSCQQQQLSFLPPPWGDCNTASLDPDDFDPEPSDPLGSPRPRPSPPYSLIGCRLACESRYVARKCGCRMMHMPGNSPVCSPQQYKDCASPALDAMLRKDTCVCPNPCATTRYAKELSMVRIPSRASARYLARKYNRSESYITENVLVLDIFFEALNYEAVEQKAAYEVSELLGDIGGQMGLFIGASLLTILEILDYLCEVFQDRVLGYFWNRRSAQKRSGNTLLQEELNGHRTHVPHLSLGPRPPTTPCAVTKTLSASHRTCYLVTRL
In short: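 ASIC channels in transfected HEK293T cells, whole-cell. Pipette (mM): 140 CsF, 11 EGTA, 1 CaCl2, 2 TEA-Cl, 4 MgCl2, 10 HEPES, pH 7.3. NaCl-based bath with 20 mM HEPES (pH 7.4) or 20 mM MES (pH 5.5). 0.1% DMSO bath applied before 10 μM test compound. Inhibition ratios compared by unpaired t-test, n = 5.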

Sequence of NaV1.4 (P35499 whole entry): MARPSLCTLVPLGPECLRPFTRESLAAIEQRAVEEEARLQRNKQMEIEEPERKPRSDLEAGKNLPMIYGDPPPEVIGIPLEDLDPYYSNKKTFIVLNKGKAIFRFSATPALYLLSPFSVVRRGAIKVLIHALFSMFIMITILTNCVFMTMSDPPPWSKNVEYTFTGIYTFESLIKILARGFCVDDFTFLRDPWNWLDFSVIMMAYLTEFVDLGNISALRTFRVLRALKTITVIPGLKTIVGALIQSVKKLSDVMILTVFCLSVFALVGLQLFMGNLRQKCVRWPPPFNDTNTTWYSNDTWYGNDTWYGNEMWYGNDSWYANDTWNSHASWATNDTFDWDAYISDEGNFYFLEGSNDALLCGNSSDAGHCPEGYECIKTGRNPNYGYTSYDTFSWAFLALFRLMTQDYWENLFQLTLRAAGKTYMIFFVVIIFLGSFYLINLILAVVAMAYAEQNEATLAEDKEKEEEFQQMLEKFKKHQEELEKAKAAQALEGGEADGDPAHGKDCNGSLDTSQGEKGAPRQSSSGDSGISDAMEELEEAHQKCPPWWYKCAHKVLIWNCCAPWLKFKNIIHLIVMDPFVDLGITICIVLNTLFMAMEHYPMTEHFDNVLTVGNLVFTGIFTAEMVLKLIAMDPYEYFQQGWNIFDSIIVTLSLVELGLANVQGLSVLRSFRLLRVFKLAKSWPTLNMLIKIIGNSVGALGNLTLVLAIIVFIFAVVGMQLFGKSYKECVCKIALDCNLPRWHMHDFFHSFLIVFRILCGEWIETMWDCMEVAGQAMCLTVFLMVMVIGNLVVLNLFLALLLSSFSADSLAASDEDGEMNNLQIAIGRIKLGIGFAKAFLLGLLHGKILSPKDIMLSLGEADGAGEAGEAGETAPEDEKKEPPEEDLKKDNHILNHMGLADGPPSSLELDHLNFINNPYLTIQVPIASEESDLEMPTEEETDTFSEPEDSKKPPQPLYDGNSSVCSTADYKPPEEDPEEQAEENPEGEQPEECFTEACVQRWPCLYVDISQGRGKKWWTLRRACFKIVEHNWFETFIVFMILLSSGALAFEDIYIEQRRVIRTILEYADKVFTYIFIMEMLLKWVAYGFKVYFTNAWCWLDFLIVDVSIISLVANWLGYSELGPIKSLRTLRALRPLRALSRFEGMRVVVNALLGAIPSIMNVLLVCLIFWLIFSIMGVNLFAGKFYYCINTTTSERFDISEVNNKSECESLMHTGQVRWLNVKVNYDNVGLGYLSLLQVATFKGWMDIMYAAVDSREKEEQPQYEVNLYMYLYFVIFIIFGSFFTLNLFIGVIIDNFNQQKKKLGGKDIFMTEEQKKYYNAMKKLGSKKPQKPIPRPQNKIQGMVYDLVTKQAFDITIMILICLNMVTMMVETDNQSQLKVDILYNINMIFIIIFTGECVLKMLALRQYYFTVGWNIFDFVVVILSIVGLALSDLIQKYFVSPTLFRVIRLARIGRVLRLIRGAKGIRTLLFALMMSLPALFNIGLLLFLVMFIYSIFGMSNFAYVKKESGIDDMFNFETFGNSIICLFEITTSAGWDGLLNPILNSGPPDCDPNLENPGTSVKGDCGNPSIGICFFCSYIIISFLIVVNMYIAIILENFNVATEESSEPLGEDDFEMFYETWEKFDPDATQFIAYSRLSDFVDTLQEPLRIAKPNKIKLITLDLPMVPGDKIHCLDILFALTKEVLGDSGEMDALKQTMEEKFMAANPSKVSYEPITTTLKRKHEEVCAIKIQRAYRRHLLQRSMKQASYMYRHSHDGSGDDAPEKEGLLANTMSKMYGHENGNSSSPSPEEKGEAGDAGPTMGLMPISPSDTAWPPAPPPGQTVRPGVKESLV

sensitivity of channel to compound (NaV1.4) | sensitivity of channel to compound (KV3.1) | sensitivity of channel to compound (KV3.3) | sensitivity of channel to compound (CaV2.2) | sensitivity of channel to compound (ASIC3) | inhibition ratio (NaV1.4) [%] | inhibition ratio (KV3.1) [%] | inhibition ratio (CaV2.2) [%] | Structure (SMILES)
completely resistant | completely resistant | completely resistant | completely resistant | completely resistant |  |  |  | Cc1cc(NC(=O)c2ccc(Br)o2)ccc1NC(=O)c1ccco1 [B2FAMP, 5-Bromo-N-[4-(2-furoylamino)-3-methylphenyl]-2-furamide]
completely resistant | completely resistant | completely resistant | completely resistant | completely resistant |  |  |  | CC(C)c1noc2ncc(C(=O)c3ccccc3O)cc12 [HIMOP, (2-hydroxyphenyl)-(3-propan-2-yl-5-isoxazolo[5,4-b]pyridinyl)methanone]
 |  | completely resistant |  | completely resistant | 7.0 | 15.2 | 7.9 | Cc1ccc(C(=O)Nc2ccc3ccccc3c2)o1 [MFaN, 5-methyl-N-2-naphthyl-2-furamide]
